Test results taken from publication PMC7395490 (Proceedings of the National Academy of Sciences of the …, 2020).
Several values for one entry are separate records, joined by “and”; a condition that tells them apart may be missing. Identical values can stand only once. Entries after “also recorded” stand apart in the source; their conditions may differ. Like-named read-outs stand apart in the source and are kept apart here.

Experiments:
[1] = Rhodium and platinum content of tissues after i.p. treatment; format: in vivo, NSG mice; conditions: Rh-PPO 1 mpk, oxaliplatin 7.5 mpk i.p.
HCT116 xenograft tumors [2] = assay: Efficacy experiment 1: tumor volume, i.p. dosing; format: in vivo, NSG mice; conditions: for tumor volumes at conclusion of study: day 28, Rh-PPO vs oxaliplatin 7.5 mpk i.p.
Procedure, shortened: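 NSG mice (23 to 34 g) were given 2.5 × 10^6 HCT116 cells in 100 μL McCoy's 5A with 10% FBS, s.c. in the right flank. At ~100 mm3 (11 to 12 d), mice were randomized (10 to 13/group). Test compound in saline was given i.p. three or four times weekly. Vehicle was 0.9% NaCl. Platinum reference in 5% dextrose was given i.p. twice weekly. Mice also received 2 mL s.c. saline twice weekly. Calipers twice weekly; TV = W2L/2.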

[3] = cited from earlier work
HCT116 xenograft tumors [4] = assay: Survival rate and cause of death, efficacy experiment 1; format: in vivo, NSG mice
Procedure, shortened: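 HCT116 s.c. xenograft NSG mice received i.p. vehicle, test compound or platinum reference plus s.c. saline hydration; n = 10 to 13 per group. Mice were removed when found dead, when declining health required killing, or when tumor diameter exceeded 15 mm. Survival versus starting number gave Kaplan–Meier curves. ILS = (DaysT – DaysC)/DaysC against vehicle controls.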

[5] = tested on: HCT116O MMR-deficient cells; conditions: cited from earlier work; for IC50: HCT116O MMR-deficient cells
Stability in rat plasma = format: in vitro ADME
[6] = Plasma pharmacokinetics after i.p. dose; format: in vivo, NSG mice; conditions: for AUC0–8 h / Cmax / t1/2: mouse plasma
Procedure, shortened: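 After the final i.p. dose (0.5 or 1 mpk) in xenograft-bearing NSG mice, blood was taken by cardiac puncture at 0.5, 1, 2, 4 and 8 h (three mice/group/time) into heparinized vials on ice. Plasma was spun at 15,000 × g, 5 min, RT, and stored at −80 °C. Proteins were precipitated with acetonitrile containing a rhodium-complex internal standard. Intact complex was measured by LC-MS/MS; AUC0–8 h came from the concentration curve.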

NSG mice = assay: Maximum tolerated dose; format: in vivo; conditions: for start of notable symptoms of distress and inactivity: mice killed before end of 10-d study
Procedure, shortened: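 Weighed NSG mice received test compound dissolved in saline i.p. at 1, 2, 5 or 15 mpk, once daily for 10 consecutive days. Clinical observations and body weights were recorded daily. Surviving animals were killed with carbon dioxide at study end.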

[7] = Stability in rat liver microsomes; format: in vitro ADME
[8] = Mouse body weights during i.p. treatment; format: in vivo, NSG mice; conditions: Rh-PPO treatment groups, both i.p. schedules
HCT116 xenograft tumors [9] = assay: Intratumoral efficacy experiment; format: in vivo, NSG mice; conditions: 1 mpk intratumoral
Aqueous solubility = format: physicochemical
[10] = Histological analyses of collected tissues; format: in vivo, NSG mice; conditions: Rh-PPO-treated mice, i.p.
[11] = First mouse experiments exploring the administration route; format: in vivo
CRC cell lines = conditions: on average across CRC cell lines; cited from earlier work

O=C1[O][Pt]2([NH][C@@H]3CCCC[C@H]3[NH]2)[O]C1=O [oxaliplatin, reference compound]
distribution of metal among organs [1]: platinum was distributed evenly | tumor volumes at conclusion of study (HCT116 xenograft tumors [2]): statistically similar tumor volumes | half-life [3]: 0.235 h | mouse deaths: found dead in cage (HCT116 xenograft tumors [4]; 7.5 mpk i.p.): 45.5% | IC50 [5]: 27.5 µM

[Rh(chrysi)(phen)(2-(pyridine-2-yl)propan-2-ol]Cl2 [Rh-PPO]
stability in rat plasma (Stability in rat plasma): up to 4 h | distribution of metal among organs [1]: accumulation of rhodium most significantly in the liver | AUC0–8 h ([6]; 0.5 mpk i.p.): 1.31 µM·h | Cmax ([6]; 0.5 mpk i.p.): 450 nM | t1/2 ([6]; 0.5 mpk i.p.): 1.11 h | exposure level (Cmax) relative to in vitro cell IC50 of 250 nM ([6]; 1 mpk i.p.): ~2.5 fold | AUC0–8 h ([6]; 1 mpk i.p.): 1.52 µM·h | Cmax ([6]; 1 mpk i.p.): 650 nM | t1/2 ([6]; 1 mpk i.p.): 1.79 h | time to peak plasma concentration ([6]; i.p. dosing, 0.5 and 1 mpk): ≤ 30 min | Cmax ([6]; read-out: maximum plasma concentration (Cmax), 1 mpk i.p.): 650 nM | reduction in tumor volume relative to vehicle (HCT116 xenograft tumors [2]; Rh-PPO treatment groups (0.5 and 1 mpk i.p.), day 21, efficacy experiment 1): 25 ± 2.7% and 25% | tumor volumes at conclusion of study (HCT116 xenograft tumors [2]): statistically similar tumor volumes | body weight change in MTD study (NSG mice; 1, 2, 5 mpk i.p. daily): lost body weight in a dose-dependent manner | clinical observations (NSG mice; 1 mpk i.p. daily for 10 d): only mild symptoms of distress; also recorded: tolerated over a 10-d period with minor indications of systemic toxicity | start of notable symptoms of distress and inactivity (NSG mice; 2 mpk i.p. daily): 4 days | start of notable symptoms of distress and inactivity (NSG mice; 5 mpk i.p. daily): 2 days | stability in rat liver microsomes [7]: up to 4 h | significant mouse weight loss (more than 15% of original body weight) [8]: neither treatment schedule resulted in significant mouse weight loss | toxicity of intratumoral administration (HCT116 xenograft tumors [9]): significant systemic toxicity; also recorded: unacceptably toxic | aqueous solubility (Aqueous solubility): high aqueous solubility | increase in life span (ILS) relative to vehicle (HCT116 xenograft tumors [4]; Rh-PPO 0.5/1 mpk, oxaliplatin 7.5 mpk i.p.): 12% | mice killed due to poor health and inactivity (HCT116 xenograft tumors [4]; Rh-PPO 1 mpk, oxaliplatin 7.5 mpk i.p.): 10% | mice that died due to tumors reaching maximum allowable size (15 mm) (HCT116 xenograft tumors [4]; both Rh-PPO treatment groups): 90% | organ morphology (histology) [10]: normal organ morphology | IC50 [5]: 0.25 µM | cytotoxicity toward HCT116O compared to HCT116N cells ([5]; MMR-deficient HCT116O vs matched MMR-proficient HCT116N): highly potent and selective cytotoxicity | tolerability of i.v. administration ([11]; 20 mpk i.v.): not well tolerated | oral bioavailability ([11]; oral): zero oral bioavailability | potency relative to cisplatin (CRC cell lines): five times more potent
